Experiment [1] has as its target Sigma non-opioid intracellular receptor 1 (Cavia porcellus, UniProt Q60492). As to the kind of experiment: Displacement of [3H]-(+)-pentazocine from sigma 1 receptor in Dunkin Hartley guinea pig membrane after 180 mins by liquid scintillation counting analysis. The experiment is classed as cell membranes. In general terms: Loss of bound radioactivity is the signal in a displacement assay; it reports binding, not function.

A short description of experiment [2]: Displacement of [3H]-DTG from sigma 2 receptor in Dunkin Hartley guinea pig membrane after 120 mins by liquid scintillation counting analysis […]. The experiment is classed as cell membranes, Cavia porcellus.
A further experiment is filed under the species Cavia porcellus. As to the kind of experiment: Selectivity ratio of Ki for sigma 2 receptor in Dunkin Hartley guinea pig membrane to Ki for sigma 1 receptor in Dunkin Hartley guinea pig membrane. The format is cell membranes.
In experiment [3] the target is Sigma non-opioid intracellular receptor 1 (Cavia porcellus) (UniProt Q60492). The experiment can be described thus: Ratio of Ki for sigma 1 receptor in Dunkin Hartley guinea pig membrane in absence of phenytoin to Ki for sigma 1 receptor in Dunkin Hartley guinea pig membrane in presence of phenytoin. The format is cell membranes.
Experiment [4] has as its system Mus musculus. The experiment can be described thus: Antinociceptive activity against formalin-induced pain in Kunming mouse assessed as reduction in mean licking and biting time at 80 mg/kg, ip administered 15 mins before fomalin injection measured during first phase of 0 to 5 mins after formalin challenge. Conditions: route intraperitoneal. The experiment is classed as functional.

The test system of experiment [5] is Mus musculus. As to the kind of experiment: Antinociceptive activity against formalin-induced pain in Kunming mouse assessed as reduction in mean licking and biting time at 80 mg/kg, ip administered 15 mins before fomalin injection measured during second phase of 15 to 45 mins after formalin challenge. Conditions: route intraperitoneal. The experiment is classed as functional.

The test system of experiment [6] is Mus musculus. As to the kind of experiment: Antinociceptive activity in Kunming mouse assessed as reduction in formalin-induced pain behaviour at 40 mg/kg, ip administered 15 mins before fomalin injection measured during first phase of 0 to 5 mins after formalin challenge. The format is functional. An outline of the steps: (§1)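 Kunming mice (20 ± 2.0 g), 10–12 per group, dosed i.p. in 30% PEG 400 (10 mL/kg) 15 min before intraplantar formalin. Paw licking/biting time was scored in phase I (0–5 min) and phase II (15–45 min). Antinociception (%) = (vehicle licking time − drug licking time)/vehicle licking time × 100. Two-way ANOVA with Newman-Keuls test.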

The subject of experiment [7] is Mus musculus. The experiment can be described thus: Antinociceptive activity in Kunming mouse assessed as reduction in formalin-induced pain behaviour at 80 mg/kg, ip administered 15 mins before fomalin injection measured during first phase of 0 to 5 mins after formalin challenge. The format is functional. An outline of the steps:
as §1

The subject of experiment [8] is Mus musculus. As to the kind of experiment: Antinociceptive activity in Kunming mouse assessed as reduction in formalin-induced pain behaviour at 160 mg/kg, ip administered 15 mins before fomalin injection measured during first phase of 0 to 5 mins after formalin challenge. The format is functional. An outline of the steps:
as §1

For experiment [9], the system named is Mus musculus. As to the kind of experiment: Antinociceptive activity in Kunming mouse assessed as reduction in formalin-induced pain behaviour at 40 mg/kg, ip administered 15 mins before fomalin injection measured during second phase of 15 to 45 mins after formalin challenge. The format is functional. An outline of the steps: as §1
Experiment [10] has as its system Mus musculus. As to the kind of experiment: Antinociceptive activity in Kunming mouse assessed as reduction in formalin-induced pain behaviour at 80 mg/kg, ip administered 15 mins before fomalin injection measured during second phase of 15 to 45 mins after formalin challenge. The format is functional. The method, boiled down: as §1
The test system of experiment [11] is Mus musculus. The experiment can be described thus: Antinociceptive activity in Kunming mouse assessed as reduction in formalin-induced pain behaviour at 160 mg/kg, ip administered 15 mins before fomalin injection measured during second phase of 15 to 45 mins after formalin challenge. The format is functional. The method, boiled down: as §1
Experiment [12] has as its target Sigma non-opioid intracellular receptor 1 (Homo sapiens, UniProt Q99720). The experiment can be described thus: Binding affinity to sigma 1 receptor (unknown origin).
Experiment [13] relates to Mus musculus. As to the kind of experiment: Antinociceptive activity in ip dosed Kunming mouse assessed as reduction in formalin-induced pain behaviour administered 15 mins before fomalin injection measured during first phase of 0 to 5 mins after formalin challenge. The experiment is classed as functional. An outline of the steps:
as §1

In experiment [14] the test system is Mus musculus. The experiment can be described thus: Antinociceptive activity in ip dosed Kunming mouse assessed as reduction in formalin-induced pain behaviour administered 15 mins before fomalin injection measured during second phase of 15 to 45 mins after formalin challenge. The format is functional. The method, boiled down: as §1

These results are taken from ChEMBL document CHEMBL3232762, “Synthesis and biological evaluation of a novel sigma-1 receptor antagonist based on 3,4-dihydro-2(1H)-quinolinone scaffold as a potential analgesic” (Eur J Med Chem, 2014).

The source made the active and inactive calls. The calls are words filed in the database; no cut-off is given here.

One may read the Ki as the equilibrium dissociation constant of an inhibitor or competing ligand from its target. Low values mean higher affinity, high ones lower affinity. For orientation: IC50 means the concentration at which inhibition is half-maximal. Read a low IC50 as greater potency in that assay. A word on the inhibition in vivo: it is the relative decrease from the control value, in per cent. As a reminder, the ED50 is the midpoint of the dose-response relation.

Sequence of Sigma non-opioid intracellular receptor 1 (Cavia porcellus, UniProt Q60492) (Q60492 whole entry): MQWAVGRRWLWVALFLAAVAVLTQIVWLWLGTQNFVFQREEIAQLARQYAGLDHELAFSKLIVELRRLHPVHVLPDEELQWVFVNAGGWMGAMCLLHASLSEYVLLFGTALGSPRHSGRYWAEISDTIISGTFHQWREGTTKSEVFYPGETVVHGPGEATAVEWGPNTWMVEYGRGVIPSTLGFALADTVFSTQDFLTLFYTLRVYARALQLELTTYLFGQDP
Sequence of Sigma non-opioid intracellular receptor 1 (Cavia porcellus) (Q60492 whole entry): as above
Sequence of Sigma non-opioid intracellular receptor 1 (Homo sapiens, UniProt Q99720) (Q99720 whole entry): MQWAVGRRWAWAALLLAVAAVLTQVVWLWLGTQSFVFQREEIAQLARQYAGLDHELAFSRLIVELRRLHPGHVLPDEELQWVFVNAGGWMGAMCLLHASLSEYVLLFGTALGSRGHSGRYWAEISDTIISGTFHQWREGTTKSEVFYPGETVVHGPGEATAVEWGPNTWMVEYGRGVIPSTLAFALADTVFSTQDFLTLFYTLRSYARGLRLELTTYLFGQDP

On to `CC1CCN(CCCOc2ccc3c(c2)N(Cc2ccc(F)cc2)C(=O)CC3)CC1`, for which the Ki in [1] was 0.77 nM; in experiment [2], 960 nM. In addition, the results for the Ratio Ki (in the experiment filed under Cavia porcellus; in experiment [3]) were 1250 and 0.91, respectively. For the same molecule, the Time with Mus musculus [4] worked out at 34.82 s; in the experiment with Mus musculus [5], 89.75 s. For the same molecule, the inhibition result in the experiment with Mus musculus [6], with Mus musculus [7], with Mus musculus [8], in the experiment on Mus musculus [9], with Mus musculus [10] and in the experiment with Mus musculus [11] was “Active” throughout.
Regarding `Cc1ccc(CN2C(=O)CCc3ccc(OCCCN4CCCCC4)cc32)cc1`, the figures for the inhibition constant (Ki) in [1] and in [2] were 1.69 nM and 825 nM, respectively. In addition, the Ratio Ki in the experiment filed under Cavia porcellus was found to be 488.
Consider `O=C1CCc2ccc(OCCN3CCOCC3)cc2N1Cc1ccccc1`, for which the inhibition constant Ki in experiment [1] and in [2] was above 2000 nM throughout.
Take `O=C1CCc2ccc(OCCCCCN3CCOCC3)cc2N1Cc1ccccc1`: the Ki in experiment [1] stood at 88.4 nM; in [2], 1810 nM. Also, the Ratio Ki in the experiment filed under Cavia porcellus was determined as 20.4.
Consider `O=C1CCc2ccc(OCCCN3CCCCC3)cc2N1Cc1ccccc1`, for which the inhibition constant Ki in experiment [1] is 1.84 nM; in [2], 662 nM. The Ratio Ki in the experiment filed under Cavia porcellus was 360.
In the case of `Cc1cc(OCCN2CCOCC2)nn1-c1ccc2ccccc2c1`, the Ki in experiment [1] is 10.5 nM; in experiment [2] it was above 2000 nM. Also, the Ratio Ki in the experiment filed under Cavia porcellus was above 190. Further, the Time came out at 8.63 s in the experiment with Mus musculus [4] and 27.34 s with Mus musculus [5].
For `O=C1CCc2ccc(OCCCN3CCCC3)cc2N1Cc1ccccc1`, the Ki in experiment [1] turned out to be 23.8 nM; in experiment [2], 550 nM. In addition, the Ratio Ki in the experiment filed under Cavia porcellus is 23.1.
For `O=C1CCc2cc(OCCCN3CCOCC3)ccc2N1Cc1ccccc1`, the inhibition constant Ki in [1] worked out at 792 nM; in experiment [2], 1120 nM. For the same molecule, the Ratio Ki in the experiment listed under Cavia porcellus came to 1.4.
On to `O=C1CCc2ccc(OCCCN3CCOCC3)cc2N1CCc1ccccc1`, for which the Ki is 21.6 nM in [1] and 100 nM in experiment [2]. The Ratio Ki in the experiment listed under Cavia porcellus came out at 4.6.
Consider `O=C1CCc2ccc(OCCCN3CCCCC3)cc2N1`, for which the Ki in experiment [1] came out at 89.1 nM; in experiment [2] it was 288 nM. In addition, the Ratio Ki in the experiment listed under Cavia porcellus was 3.2.
As to `CN1CCN(CCCOc2ccc3c(c2)N(Cc2ccccc2)C(=O)CC3)CC1`, the inhibitory constant (Ki) in experiment [1] came out at 4.3 nM; in experiment [2], 161 nM. Further, the Ratio Ki in the experiment listed under Cavia porcellus was found to be 37.4.
The matching figures for `CN1C(=O)CCc2ccc(OCCCN3CCCCC3)cc21`: 34.3 nM, 357 nM and 10.4.
`Cc1ccccc1NC(=N)Nc1ccccc1C` [DITOLYLGUANIDINE] registered an inhibitory constant (Ki) in [2] of 49.2 nM.
With `CCN(CC)CCCOc1ccc2c(c1)N(Cc1ccccc1)C(=O)CC2`, the inhibitory constant (Ki) is 39.4 nM in experiment [1] and 97.2 nM in experiment [2]. The Ratio Ki in the experiment listed under Cavia porcellus amounted to 2.5.
On to `O=C1CCc2cc(OCCCCN3CCOCC3)ccc2N1Cc1ccccc1`, for which the inhibitory constant (Ki) in [1] was found to be 22.2 nM; in experiment [2], 260 nM. In addition, in the experiment listed under Cavia porcellus, the Ratio Ki worked out at 11.7.
Take `O=C1CCc2ccc(OCCCN3CCN(c4ccccc4)CC3)cc2N1Cc1ccccc1`: the inhibition constant Ki in experiment [1] is 341 nM; in experiment [2], above 2000 nM.
In the case of `O=C1CCc2cc(OCCCCCN3CCOCC3)ccc2N1Cc1ccccc1`, the Ki was determined as 70.7 nM in [1] and 430 nM in [2]. Further, the Ratio Ki in the experiment listed under Cavia porcellus stood at 6.1.
For the molecule `O=C1CCN(CCCOc2ccc3c(c2)N(Cc2ccccc2)C(=O)CC3)CC1`, the inhibition constant Ki in experiment [1] came out at 98.2 nM; in [2], 1800 nM. Also, the Ratio Ki in the experiment listed under Cavia porcellus is 18.3.
Consider `Cc1ccc(CN2C(=O)CCc3ccc(OCCCN4CCC(C)CC4)cc32)cc1`, for which the Ki in experiment [1] was 1.49 nM; in experiment [2], 755 nM. For the same molecule, in the experiment listed under Cavia porcellus, the Ratio Ki was found to be 507.
The molecule `COc1cccc2c1CCC(=O)N2CCCN1CCN(c2cccc(Cl)c2)CC1` gave a concentration for half-maximal inhibition (IC50) in experiment [12] of 47 nM.
As to `O=C1CCc2cc(OCCN3CCOCC3)ccc2N1Cc1ccccc1`, the inhibitory constant (Ki) in experiment [1] and in [2] was above 2000 nM in each case.
For the molecule `O=C1CCc2ccc(OCCCN3CCCCC3)cc2N1Cc1ccc(F)cc1`, the figures for the Ki in experiment [1] and in [2] were 1.22 nM and 1300 nM, respectively. Also, the Ratio Ki in the experiment filed under Cavia porcellus is 1070; in experiment [3] it was 0.86. Moreover, the values for the Time in the experiment with Mus musculus [4] and in the experiment with Mus musculus [5] were 12.08 s and 36.13 s, respectively. Also, the inhibition in vivo at 40 mg/kg with Mus musculus [6] (route intraperitoneal) was 33.4%; with Mus musculus [9] (route intraperitoneal), 30.5%. The inhibition in vivo at 80 mg/kg was determined as 84.8% in the experiment with Mus musculus [7] (route intraperitoneal) and 87.7% in the experiment with Mus musculus [10] (route intraperitoneal). Moreover, the inhibition in vivo at 160 mg/kg with Mus musculus [8] (route intraperitoneal) was 97.6%; in the experiment on Mus musculus [11] (route intraperitoneal) it was 98.2%. The ED50 in the experiment with Mus musculus [13] turned out to be 49.4 mg/kg; with Mus musculus [14] it was 50.5 mg/kg. For the same molecule, the inhibition entry in the experiment on Mus musculus [13] and in the experiment on Mus musculus [14] was “Dose-dependent effect” each time.
For `O=C(CCCN1CCC(O)(c2ccc(Cl)cc2)CC1)c1ccc(F)cc1` [HALOPERIDOL], in experiment [2], the Ki was 36.4 nM.
Take `O=C1CCc2cc(OCCCN3CCOCC3)ccc2N1CCc1ccccc1`: the Ki in experiment [1] was found to be 40.2 nM; in [2], 98.1 nM. For the same molecule, the Ratio Ki in the experiment filed under Cavia porcellus amounted to 2.4.
Turning to `CC1CCN(CCCOc2ccc3c(c2)NC(=O)CC3)CC1`, the Ki in experiment [1] is 66.7 nM; in experiment [2], 409 nM. Besides, the Ratio Ki in the experiment filed under Cavia porcellus worked out at 6.1.
Taken in the same sequence, the figures for `O=C1CCc2ccc(OCCCCN3CCOCC3)cc2N1Cc1ccccc1` were 60.2 nM, 530 nM and 8.8.
Take `O=C1CCc2ccc(OCCCCN3CCOCC3)cc2N1CCc1ccccc1`: the Ki in experiment [1] is 44.8 nM; in experiment [2] it was 1200 nM. The Ratio Ki in the experiment listed under Cavia porcellus was 26.8.
With `O=C1CCc2ccc(OCCCCCCN3CCOCC3)cc2N1Cc1ccccc1`, the Ki in experiment [1] came to 682 nM; in experiment [2], 2000 nM.
With `O=C1CCc2cc(OCCCCCCN3CCOCC3)ccc2N1Cc1ccccc1`, the Ki is 852 nM in [1] and above 2000 nM in experiment [2].
For `CC1CCN(CCCOc2ccc3c(c2)N(Cc2ccccc2)C(=O)CC3)CC1`, the Ki is 1.1 nM in [1] and 319 nM in [2]. In addition, the Ratio Ki in the experiment listed under Cavia porcellus worked out at 290.
For the molecule `CN(C)CCCOc1ccc2c(c1)N(Cc1ccccc1)C(=O)CC2`, the Ki in [1] stood at 83.2 nM; in experiment [2], 205 nM. Besides, in the experiment filed under Cavia porcellus, the Ratio Ki worked out at 2.4.
`O=C1CCc2cc(OCCCCN3CCOCC3)ccc2N1CCc1ccccc1`: the results for the Ki in experiment [1] and in experiment [2] were 195 nM and above 2000 nM, respectively.
Regarding `O=C1CCc2ccc(OCCCN3CCOCC3)cc2N1Cc1ccccc1`, the figures for the Ki in experiment [1] and in [2] were 14.8 nM and 471 nM, respectively. Besides, in the experiment filed under Cavia porcellus, the Ratio Ki is 31.8.
On to `CC1CCN(CCCOc2ccc3c(c2)N(C)C(=O)CC3)CC1`, for which the values for the Ki in [1] and in experiment [2] were 40.2 nM and 311 nM, respectively. Also, the Ratio Ki in the experiment listed under Cavia porcellus stood at 7.7.
